# Test results reported in PubChem BioAssay AID1046 (PCMD, 2008).
# About 560 (0.25%) of roughly 220,000 compounds were called active. What follows is part of a selection rich in actives, with near analogues and random picks from the rest. A number with no mark means an inactive call.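 Rule for the calls: active = inhibition at or above 40%; inactive = inhibition below 40%.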
# Target: Prothrombin (Homo sapiens) (UniProt P00734)
# Experiment: blockers of thrombin peptide substrate cleavage – biochemical, 1536-well, fluorogenic AMC substrate, counter-screen for coagulation protease inhibitor project, primary screen (AID 1046);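 note: 0% = enzyme with no compound and 100% = wells without enzyme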
# Conditions: alpha-thrombin, Boc-VPR-AMC fluorogenic substrate cleavage; at 5 µM; stronger effect = higher value
# Summary of the method: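 Material: Human alpha-thrombin protein | Buffer or medium: pH 7.5 Tris-saline with Tween 20 | Reagent: Boc-VPR-AMC substrate, 15 µM final | Schedule: Reaction at ambient temperature | Detection: AMC fluorescence at 355 nm excitation and 460 nm emission | Evaluation: Percent inhibition scaled between no-compound controls and no-enzyme blanks | Controls: no-compound enzyme wells and no-enzyme blanks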
row,SMILES,inhibition
1,CN1CCN(CCC(=O)N/N=C/C=C2\N(C)c3ccccc3C2(C)C)CC1,-4.81%
2,Cc1ccc(CN2CCN(Cc3cn(C)nc3-c3ccccc3)CC2CCO)o1 (configuration not stated),0.78%
3,Cc1ccc(C)c2[nH]c(=O)c(CN(Cc3cccnc3)C(=S)NCc3ccco3)cc12,-27%
4,COC(=O)c1nc(NC(=O)c2ccccc2)n[nH]1,98.4% (active)
5,Cc1ccccc1Cn1nc(C)c(NC(=O)C(F)(F)F)c1C,-1.16%
6,O=C(Nc1nsc(-c2ccccc2)n1)c1ccncc1,3.88%
7,Cc1ccc(C)c(NC(=O)C2Cc3ccccc3CN2C(=O)OCc2ccccc2)c1 (configuration not stated),104% (active)
8,Cc1cccc(NC(=S)Nc2ccc(Cl)c(Cl)c2)c1,0.05%
9,CS(=O)(=O)n1nc(-c2ccccc2)nc1NCc1ccco1,-2.92%
10,Cc1ccc(C)c(NC(=S)NCC(c2cccnc2)N2CCOCC2)c1 (configuration not stated),-3.59%
11,CCc1ccccc1NC(=O)CN(C)S(=O)(=O)c1ccc2c(c1)c(=O)n(C)c(=O)n2C,-7.84%
12,CSc1nc(-c2ccco2)nn1C(=O)c1ccccc1Cl,0.04%
13,COc1ccc(-n2c(O)c(C=NCC(c3ccco3)N3CCCC3)c3ccccc3c2=O)cc1OC (configuration not stated),1.85%
14,O=C(NC(=S)Nc1cc(C(F)(F)F)ccc1N1CCOCC1)c1ccc(-c2cccc(Cl)c2)o1,-10.3%
15,CCOC(=O)CSC1=N/C(=C/c2ccc(-n3cncn3)cc2)C(=O)N1C(C)=O,86.8% (active)
16,CC1CC(=O)Nc2ccccc2N1S(=O)(=O)c1cccs1 (configuration not stated),-3.5%
17,CCn1c(=O)c2cc(C(=O)Nc3cccc(C(C)=O)c3)sc2c2ccccc21,-4.44%
18,CCC(C(=O)Nc1ccc(C(C)C)cc1)c1ccccc1 (configuration not stated),-7.56%
19,O=C(Cc1ccccc1)n1nc(-c2ccccc2)nc1NCc1ccco1,75.1% (active)

row,SMILES,inhibition
1,Cc1ccc(NC(=O)c2ccn(C(=O)Nc3ccccc3)n2)c(C)c1,1.51%
2,Cc1ccc2cc(C)c(N3CCC(C)CC3)nc2c1,-2.54%
3,Cc1ccc(SC(C)C(=O)NCc2ccc(F)cc2)cc1 (configuration not stated),-10%
4,O=C(Nn1cnnc1)c1ccc([N+](=O)[O-])cc1,-7.16%
5,Cc1ccccc1CC1(CO)CCCN(C(=O)c2cc(-c3ccccc3)no2)C1 (configuration not stated),-8.1%
6,CCSc1nc(C)nc2c1oc1ccccc12,4.11%
7,C=CCN(C(=O)Nc1ccc2c(c1)nc(C)n2C)c1ccccc1,43.6% (active)
8,C/C(=N\NC(=O)CSc1nc2ccccc2c(=O)n1-c1ccccc1C)c1cccs1,0.36%
9,CCO[C@@H]1OC(C(=O)NC2CC2)=C[C@H](C)[C@H]1CCCO,-5.9%
10,C/C(=N/NC(=O)c1ccc(NC(=O)c2ccc(F)cc2)cc1)c1ccccc1,3.8%
11,COCC1CCCN(Cc2cn[nH]c2-c2cc3ccccc3o2)C1 (configuration not stated),-10.5%
12,CCCC(=O)OCC(=O)Nc1cc(Cl)ccc1[N+](=O)[O-],-3.57%
13,CC1CN(CCOc2ccccc2[N+](=O)[O-])CC(C)O1 (configuration not stated),1.06%
14,NS(=O)(=O)c1ccc(CCNC(=O)CCCn2c(SCC(=O)N3CCCC3)nc3ccsc3c2=O)cc1,-6.72%
15,CN(c1ccc(OCC(=O)OCC(=O)Nc2cccc([N+](=O)[O-])c2)cc1)S(=O)(=O)c1ccc(F)cc1,2.69%
16,O=C(Cn1cnc([N+](=O)[O-])n1)NCCc1ccccc1,-6.67%
17,Cc1nc2cc(NC(=O)Nc3cccc(F)c3)ccc2n1C,13.7%
18,COc1ccc(CN2CCC(c3nc4ccc(Cl)cc4[nH]3)CC2)cc1,1.55%
